Assay results from ChEMBL document CHEMBL4368918, “Structure-Based Design of Inhibitors Selective for Human Proteasome β2c or β2i Subunits” (J Med Chem, 2019).
Calls of active or inactive are those of the source. No cut-off for these calls is given here.

How the values were obtained:
[1] = target: T1, Proteasome subunit beta type-10 (Homo sapiens, UniProt P40306); test: Inhibition of 20S immunoproteasome beta 2 (unknown origin) by cell based ABPP assay
T1 sequence (P40306 whole entry): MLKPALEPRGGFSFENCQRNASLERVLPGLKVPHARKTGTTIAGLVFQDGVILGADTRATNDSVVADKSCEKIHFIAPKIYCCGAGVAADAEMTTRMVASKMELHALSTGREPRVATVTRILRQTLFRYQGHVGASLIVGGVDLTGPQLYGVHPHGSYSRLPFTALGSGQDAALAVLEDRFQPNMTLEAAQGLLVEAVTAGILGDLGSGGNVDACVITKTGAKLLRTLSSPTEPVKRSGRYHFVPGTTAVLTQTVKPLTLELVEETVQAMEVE
Summary of the method: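 Living RPMI-8226 cells, (5–8) ×10^5 cells/mL, exposed to inhibitor 1 h at 37 °C, washed, lysed in digitonin buffer 1 h on ice; residual activity labelled with cocktail ABPs, SDS-PAGE in-gel fluorescence, bands divided by mock, Coomassie staining to correct loading. IC50 from mean of three independent experiments.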

[2] = target: T1, Proteasome subunit beta type-10; test: Inhibition of 20S immunoproteasome beta 2 in human Raji cell lysates after 1 hr by competitive ABPP assay; assay type: subcellular, Lysate
[3] = target: T2, Proteasome Macropain subunit MB1 (Homo sapiens, UniProt P28074); test: Inhibition of 20S constitutive proteasome beta 5 chymotrypsin-like activity in human RPMI8226 cell lysates after 1 hr by coomassie brilliant blue staining-based fluorescence assay; assay type: subcellular, Lysate
T2 sequence (P28074 whole entry): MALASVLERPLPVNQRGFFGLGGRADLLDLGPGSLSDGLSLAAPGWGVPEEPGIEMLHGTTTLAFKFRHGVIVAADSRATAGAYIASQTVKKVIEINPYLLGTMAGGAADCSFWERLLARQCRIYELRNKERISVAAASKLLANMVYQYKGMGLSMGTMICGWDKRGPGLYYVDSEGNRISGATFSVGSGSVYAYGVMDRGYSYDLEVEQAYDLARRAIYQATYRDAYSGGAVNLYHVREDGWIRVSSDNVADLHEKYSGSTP
Summary of the method: (§1)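 Cells at (5–8)×10⁵ cells/mL were exposed to inhibitor for 1 h at 37 °C, washed in PBS and lysed on ice for 1 h in digitonin/ATP buffer. Residual activity was read by cocktail-ABP labeling, SDS-PAGE and fluorescence densitometry relative to mock, with Coomassie staining correcting for loading. IC50 came from three independent experiments.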

[4] = target: T2, Proteasome Macropain subunit MB1; test: Inhibition of 20S constitutive proteasome beta 5 chymotrypsin-like activity in human Raji cell lysates after 1 hr by competitive ABPP assay; assay type: subcellular, Lysate
[5] = target: T3, Proteasome subunit beta type-8 (Homo sapiens, UniProt P28062); test: Inhibition of 20S immunoproteasome beta 5 in human Raji cell lysates after 1 hr by competitive ABPP assay; assay type: subcellular, Lysate
T3 sequence (P28062 whole entry): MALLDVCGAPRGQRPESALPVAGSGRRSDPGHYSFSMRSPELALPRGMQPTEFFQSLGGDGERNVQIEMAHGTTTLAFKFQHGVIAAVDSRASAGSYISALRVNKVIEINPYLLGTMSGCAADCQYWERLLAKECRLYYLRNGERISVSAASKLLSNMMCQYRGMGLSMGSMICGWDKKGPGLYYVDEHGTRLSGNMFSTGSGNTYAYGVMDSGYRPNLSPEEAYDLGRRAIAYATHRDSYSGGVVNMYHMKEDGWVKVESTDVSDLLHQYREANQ

[6] = target: T4, Proteasome subunit beta type-6 (Homo sapiens, UniProt P28072); test: Inhibition of 20S constitutive proteasome beta 1 caspase-like activity in human Raji cell lysates after 1 hr by competitive ABPP assay; assay type: subcellular, Lysate
T4 sequence (P28072 whole entry): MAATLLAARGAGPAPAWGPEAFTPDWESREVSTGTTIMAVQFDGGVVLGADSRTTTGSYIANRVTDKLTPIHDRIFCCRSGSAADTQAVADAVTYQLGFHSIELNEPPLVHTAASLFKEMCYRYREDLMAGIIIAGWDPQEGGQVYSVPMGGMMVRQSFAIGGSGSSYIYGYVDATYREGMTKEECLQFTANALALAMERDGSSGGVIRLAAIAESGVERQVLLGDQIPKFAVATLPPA
Summary of the method: (§2)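 Raji cells were sonicated in 3 volumes of Tris pH 7.5 lysis buffer containing DTT, MgCl₂, sucrose, 2 mM ATP and 0.05% digitonin. Lysate (5 μg protein, in buffer with 2 mM ATP and glycerol) was preincubated with inhibitor for 1 h at 37 °C, then with a cocktail of three fluorescent ABPs for 1 h. In-gel fluorescence densitometry was normalized to mock. IC50 came from the mean of three experiments.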

[7] = target: T5, Proteasome subunit beta type-9 (Homo sapiens, UniProt P28065); test: Inhibition of 20S immunoproteasome beta 1 in human Raji cell lysates after 1 hr by competitive ABPP assay; assay type: subcellular, Lysate
T5 sequence (P28065 whole entry): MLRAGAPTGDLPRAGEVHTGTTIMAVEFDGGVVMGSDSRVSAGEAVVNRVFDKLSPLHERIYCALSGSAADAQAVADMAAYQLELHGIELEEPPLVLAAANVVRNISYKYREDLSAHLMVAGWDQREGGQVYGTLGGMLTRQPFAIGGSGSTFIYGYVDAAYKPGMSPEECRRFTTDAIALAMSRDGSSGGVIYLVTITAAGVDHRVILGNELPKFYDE
Summary of the method: as §2, with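 “h. […]” for “h.”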

[8] = target: T1, Proteasome subunit beta type-10; test: Inhibition of 20S immunoproteasome beta 2 in human RPMI8226 cell lysates after 1 hr by coomassie brilliant blue staining-based fluorescence assay; assay type: subcellular, Lysate
[9] = target: T3, Proteasome subunit beta type-8; test: Inhibition of 20S immunoproteasome beta 5 in human RPMI8226 cell lysates after 1 hr by coomassie brilliant blue staining-based fluorescence assay; assay type: subcellular, Lysate
Summary of the method: as §1, with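 “Living RPMI-8226 cells were grown in RPMI-1640 with 10% FCS. Cells” for “Cells”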

[10] = target: T5, Proteasome subunit beta type-9; test: Inhibition of 20S immunoproteasome beta 1 in human RPMI8226 cell lysates after 1 hr by coomassie brilliant blue staining-based fluorescence assay; assay type: subcellular, Lysate
Summary of the method: as §1, with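 “Living RPMI-8226 cells were grown in RPMI-1640 with 10% FCS. Cells” for “Cells”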

[11] = target: T6, Proteasome subunit beta type-10 (Homo sapiens) (UniProt P40306); test: Binding affinity to 20S immunoproteasome beta 2 in human Raji cell lysates at 3 uM by ABPP assay; assay type: subcellular; conditions: Lysate
T6 sequence (whole entry): T1 sequence (P40306 whole entry)
Summary of the method: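 Raji lysate (5 μg total protein, Tris pH 7.5, DTT, MgCl₂, glycerol, 2 mM ATP) was labeled with the BODIPY(FL) probe for 1 h at 37 °C. […] The wet gel was scanned at Cy2 settings.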

Homo sapiens [12] = organism: Homo sapiens; test: Selectivity ratio of IC50 for 20S immunoproteasome beta 2 (unknown origin) to IC50 for 20S constitutive proteasome beta 2 trypsin-like activity (unknown origin)
Homo sapiens [13] = organism: Homo sapiens; test: Selectivity ratio of IC50 for 20S immunoproteasome beta 2 in human Raji cell lysates to IC50 for 20S constitutive proteasome beta 2 trypsin-like activity in human Raji cells; assay type: cell-based
Homo sapiens [14] = organism: Homo sapiens; test: Selectivity ratio of IC50 for 20S immunoproteasome beta 1 in human Raji cell lysates to IC50 for 20S constitutive proteasome beta 2 trypsin-like activity in human Raji cells; assay type: cell-based
Homo sapiens [15] = organism: Homo sapiens; test: Selectivity ratio of IC50 for 20S constitutive proteasome beta 1 caspase-like activity in human Raji cell lysates to IC50 for 20S constitutive proteasome beta 2 trypsin-like activity in human Raji cells; assay type: cell-based
Homo sapiens [16] = organism: Homo sapiens; test: Selectivity ratio of IC50 for 20S immunoproteasome beta 5 in human Raji cell lysates to IC50 for 20S constitutive proteasome beta 2 trypsin-like activity in human Raji cells; assay type: cell-based
Homo sapiens [17] = organism: Homo sapiens; test: Selectivity ratio of IC50 for 20S constitutive proteasome beta 5 chymotrypsin-like activity in human Raji cell lysates to IC50 for 20S constitutive proteasome beta 2 trypsin-like activity in human Raji cells; assay type: cell-based
[18] = target: T7, Proteasome subunit beta type-7 (Homo sapiens, UniProt Q99436); test: Inhibition of 20S constitutive proteasome beta 2 trypsin-like activity in human RPMI8226 cell lysates after 1 hr by coomassie brilliant blue staining-based fluorescence assay; assay type: subcellular, Lysate
T7 sequence (Q99436 whole entry): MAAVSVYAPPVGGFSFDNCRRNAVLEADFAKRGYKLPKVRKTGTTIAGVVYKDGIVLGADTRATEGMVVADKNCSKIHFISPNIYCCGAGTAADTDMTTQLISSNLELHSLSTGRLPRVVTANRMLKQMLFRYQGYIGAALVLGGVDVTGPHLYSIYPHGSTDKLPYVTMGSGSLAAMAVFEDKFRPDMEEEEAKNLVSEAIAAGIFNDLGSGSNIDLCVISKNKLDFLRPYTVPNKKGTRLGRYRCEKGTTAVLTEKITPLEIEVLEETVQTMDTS

| Activity [11] | Structure (SMILES) | IC50 [1] | IC50 [2] | IC50 [3] | IC50 [4] | IC50 [5] | IC50 [6] | IC50 [7] | IC50 [8] | IC50 [9] | IC50 [10] | Ratio IC50 (Homo sapiens [12]) | Ratio IC50 (Homo sapiens [13]) | Ratio IC50 (Homo sapiens [14]) | Ratio IC50 (Homo sapiens [15]) | Ratio IC50 (Homo sapiens [16]) | Ratio IC50 (Homo sapiens [17]) | IC50 [18] |
| --- | --- | --- | --- | --- | --- | --- | --- | --- | --- | --- | --- | --- | --- | --- | --- | --- | --- | --- |
|  | CC(C)C[C@H](NC(=O)[C@H](Cc1ccccc1)N=[N+]=[N-])C(=O)N[C@@H](CO)C(=O)N[C@H](/C=C/S(C)(=O)=O)Cc1ccc(CN)cc1 | 0.525 µM | 0.23 µM | > 10 µM | 1.4 µM | 2.2 µM | > 100 µM | > 100 µM | > 10 µM | > 10 µM | > 10 µM |  |  |  |  |  |  |  |
| Active | CC1=CC(C)=N/C1=C(/CCCCc1cn(CCOc2ccc(C[C@H](NC(=O)[C@H](C)NC(=O)CN3CCOCC3)C(=O)N[C@@H](CC3CCCC4CCCCC43)C(=O)[C@@]3(C)CO3)cc2)nn1)c1c(C)cc(C)n1B(F)F (some centres undefined) |  |  |  |  |  |  |  |  |  |  |  |  |  |  |  |  |  |
|  | COc1ccc(C[C@H](NC(=O)[C@H](C)NC(=O)CN2CCOCC2)C(=O)N[C@@H](C[C@@H]2CCCc3ccccc32)C(=O)[C@@]2(C)CO2)cc1 |  |  |  | > 100 µM | > 100 µM | > 100 µM | > 100 µM |  |  |  |  |  |  |  |  |  |  |
|  | Cc1ncc(C(=O)N[C@@H](CC2CCCCC2)C(=O)N[C@@H](CC(C)C)C(=O)N[C@H](/C=C/S(C)(=O)=O)Cc2ccc(CN)cc2)s1 | 0.54 µM | 0.42 µM | > 10 µM | > 100 µM | > 100 µM | > 100 µM | > 100 µM | > 10 µM | > 10 µM | > 10 µM | 30 | 6 | > 1500 | > 1500 | > 1500 | > 1500 | > 10 µM |
|  | COC1CCC(C[C@H](NC(=O)c2cnc(C)s2)C(=O)N[C@@H](CC(C)C)C(=O)N[C@H](/C=C/S(C)(=O)=O)Cc2ccc(CN)cc2)CC1 (some centres undefined) | > 1 µM | 3.1 µM | > 10 µM | > 100 µM | > 100 µM | > 100 µM | > 100 µM | > 10 µM | > 10 µM | > 10 µM | > 4 | 7 | > 220 | > 220 | > 220 | > 220 | > 10 µM |
|  | COC[C@H](NC(=O)[C@H](CC(C)C)NC(=O)c1cnc(C)s1)C(=O)N[C@H](/C=C/S(C)(=O)=O)Cc1ccc(CN)cc1 | > 1 µM | 4 µM | > 10 µM | 45.3 µM | 57.1 µM | > 100 µM | > 100 µM | > 10 µM | > 10 µM | > 10 µM | > 14 | 52 | > 1300 | > 1300 | 740 | 590 | > 10 µM |
|  | COc1ccc(C[C@H](NC(=O)[C@H](C)NC(=O)CN2CCOCC2)C(=O)N[C@@H](C[C@H]2CCC[C@@H]3CCCC[C@@H]32)C(=O)[C@@]2(C)CO2)cc1 |  |  |  | > 100 µM | > 100 µM | > 100 µM | > 100 µM |  |  |  |  |  |  |  |  |  |  |
|  | CC(C)C[C@H](NC(=O)[C@H](Cc1ccccc1)N=[N+]=[N-])C(=O)N[C@H](C(=O)N[C@H](/C=C/S(C)(=O)=O)Cc1ccc(CN)cc1)[C@@H](C)O | 0.33 µM | 0.11 µM | > 10 µM | 0.75 µM | 2.1 µM | > 100 µM | > 100 µM | > 10 µM | > 10 µM | > 10 µM |  |  |  |  |  |  |  |
|  | CC(C)C[C@H](NC(=O)c1cnccn1)C(=O)N[C@@H](CC(C)C)C(=O)N[C@H](/C=C/S(C)(=O)=O)Cc1ccc(CN)cc1 | 6.5 µM | 2.9 µM | > 10 µM | > 100 µM | > 100 µM | > 100 µM | > 100 µM | > 10 µM | > 10 µM | > 10 µM | 40 | 17 | > 600 | > 600 | > 600 | > 600 | > 10 µM |
|  | CC(C)C[C@H](NC(=O)[C@H](Cc1ccccc1)N=[N+]=[N-])C(=O)NCC(=O)N[C@H](/C=C/S(C)(=O)=O)Cc1ccc(CN)cc1 | 5.9 µM | 2.5 µM | > 10 µM | 8.6 µM | 12.7 µM | > 100 µM | > 100 µM | > 10 µM | > 10 µM | > 10 µM | 224 | 54 | > 2200 | > 2200 | 187 | 276 | > 10 µM |
